{"data": "Measurements from different studies", "JAK1": "Tyrosine-protein kinase JAK1 (JAK1, Homo sapiens, UniProt P23458)", "JAK1 JH2": "Tyrosine-protein kinase JAK1, JH2 (JAK1, Homo sapiens, UniProt P23458)", "JAK1 JH1": "Tyrosine-protein kinase JAK1, JH1 (JAK1, Homo sapiens, UniProt P23458)"}
{"Compound": "CN(C)c1ncc(F)c(-c2cnn3ncccc23)n1", "target": "JAK1", "effect on": "binding", "tested at": "1 µM", "remaining binding [%]": 89}
{"Compound": "c1ccc(N2CCN(Cc3nc4ccccc4[nH]3)CC2)nc1", "target": "JAK1 JH2", "effect on": "binding", "technique": "competition with immobilised ligand", "tested at": "1 µM", "remaining binding [%]": 76}
{"Compound": "Cc1cnc(Nc2ccc(C(=O)N3CCC(N4CCCC4)CC3)cc2)nc1-c1cc2ccccc2s1", "target": "JAK1 JH2", "effect on": "binding", "technique": "competition with immobilised ligand", "tested at": "1 µM", "remaining binding [%]": 0}
{"Compound": "N[C@@H]1CCN(c2nccc(-c3cnn4ncccc34)n2)C1", "target": "JAK1", "effect on": "binding", "tested at": "1 µM", "remaining binding [%]": 100}
{"Compound": "O=C(c1ccc(Nc2ncc(Cl)c(-c3cc4ccccc4s3)n2)cc1)N1CCC(N2CCCC2)CC1", "target": "JAK1 JH2", "effect on": "binding", "technique": "competition with immobilised ligand", "tested at": "1 µM", "remaining binding [%]": 0.9}
{"Compound": "CN(C)CC#Cc1ccc(OCCCc2sc(N3CCc4cccc(C(=O)Nc5nc6ccccc6s5)c4C3)nc2C(=O)O)c(F)c1", "target": "JAK1 JH2", "effect on": "cell-free assay", "technique": "competition with immobilised ligand", "tested at": "1 µM", "remaining binding [%]": 100}
{"Compound": "CNC(=O)[C@@H]1CC[C@@H](n2c(-c3ccc4cnccc4c3)nc3ccc(C(=O)NCc4cccc(C(N)=O)c4)cc32)C1", "target": "JAK1 JH2", "effect on": "binding", "technique": "competition with immobilised ligand", "tested at": "1 µM", "remaining binding [%]": 60}
{"Compound": "CCC(=O)N[C@H]1CC[C@@H](C(=O)N(C)c2ccc(-c3nc4ccccc4o3)cc2)C1", "target": "JAK1 JH2", "effect on": "cell-free assay", "technique": "competition with immobilised ligand", "tested at": "1 µM", "remaining binding [%]": 77}
{"Compound": "O=C(NCCCN1CCOCC1)c1ccc(Nc2ncc(Cl)c(-c3ccc(Cl)s3)n2)cc1", "target": "JAK1 JH1", "effect on": "binding", "technique": "competition with immobilised ligand", "tested at": "1 µM", "remaining binding [%]": 4.6}
{"Compound": "C[C@@H]1CCN(c2nccc(-c3cnn4ncccc34)n2)C1", "target": "JAK1", "effect on": "binding", "tested at": "1 µM", "remaining binding [%]": 62}
{"Compound": "Nc1ncc2c(n1)-c1c([nH]c3ccc(C#CC4CC4)cc13)CCCC2", "target": "JAK1 JH1", "effect on": "binding", "technique": "competition with immobilised ligand", "tested at": "1 µM", "remaining binding [%]": 100}
{"Compound": "COc1ncc2cc3ccccc3nc2c1C#N", "target": "JAK1 JH2", "effect on": "cell-free assay", "technique": "competition with immobilised ligand", "tested at": "5 µM", "remaining binding [%]": 67}
{"Compound": "Cc1cnn2ncc(-c3ccnc(N(C)C)n3)c2c1", "target": "JAK1 JH1", "effect on": "cell-free assay", "technique": "competition with immobilised ligand", "tested at": "1 µM", "remaining binding [%]": 98}
{"Compound": "O=C(NCCCN1CCOCC1)c1ccc(Nc2nccc(-c3cc4ccccc4s3)n2)cc1", "target": "JAK1 JH2", "effect on": "binding", "technique": "competition with immobilised ligand", "tested at": "1 µM", "remaining binding [%]": 41}
{"Compound": "Nc1cnc(N2CCc3cc(S(=O)(=O)Nc4c(F)cc(Cl)cc4F)cc(N4CCCC4=O)c32)nc1", "target": "JAK1 JH1", "effect on": "cell-free assay", "technique": "competition with immobilised ligand", "tested at": "1 µM", "remaining binding [%]": 100}
{"Compound": "CN(C)c1nccc(-c2cnn3ncccc23)n1", "target": "JAK1 JH1", "effect on": "cell-free assay", "technique": "competition with immobilised ligand", "tested at": "1 µM", "remaining binding [%]": 69}
{"Compound": "O=C(c1ccc(Nc2ncc(Cl)c(-c3ccc(Cl)s3)n2)cc1)N1CCC(N2CCCC2)CC1", "target": "JAK1 JH2", "effect on": "binding", "technique": "competition with immobilised ligand", "tested at": "1 µM", "remaining binding [%]": 3.9}
{"Compound": "CC1=C(C#N)[C@@H](c2ccc3[nH]nc(C)c3c2)C(C#N)=C(c2ccc(Cl)cc2)N1", "target": "JAK1 JH1", "effect on": "cell-free assay", "technique": "competition with immobilised ligand", "tested at": "1 µM", "remaining binding [%]": 100}
{"Compound": "F[C@@H]1CCN(c2nccc(-c3cnn4ncccc34)n2)C1", "target": "JAK1", "effect on": "binding", "tested at": "1 µM", "remaining binding [%]": 100}
{"Compound": "CCN1CCN(Cc2ccc(C(=O)Nc3ccc(C)c(Oc4ccc5c(c4)CC(=O)N5)c3)cc2C(F)(F)F)CC1", "target": "JAK1 JH2", "effect on": "binding", "technique": "competition with immobilised ligand", "tested at": "1 µM", "remaining binding [%]": 100}
{"Compound": "COc1ccnn2ncc(-c3ccnc(N(C)C)n3)c12", "target": "JAK1", "effect on": "binding", "tested at": "1 µM", "remaining binding [%]": 74}
{"Compound": "CN(C(=O)c1ccccc1)c1cc(N(C)c2ccc3c(c2)CCc2ccc(C(=O)NCCN4CCOCC4)cc2C3=O)ccc1F", "target": "JAK1 JH2", "effect on": "cell-free assay", "technique": "competition with immobilised ligand", "tested at": "1 µM", "remaining binding [%]": 88}
{"Compound": "c1cncc(-c2cccc(Nc3nccc(NC4CCCCC4)n3)c2)c1", "target": "JAK1 JH2", "effect on": "binding", "technique": "competition with immobilised ligand", "tested at": "10 µM", "remaining binding [%]": 0.2}
{"Compound": "CN(C)c1nccc(-c2cnc3ncccn23)n1", "target": "JAK1 JH1", "effect on": "cell-free assay", "technique": "competition with immobilised ligand", "tested at": "1 µM", "remaining binding [%]": 94}
{"Compound": "C[C@@H]1CN(c2cc(-c3n[nH]c4ccc(OC5(C)CC5)cc34)ncn2)C[C@H](C)O1", "target": "JAK1 JH2", "effect on": "cell-free assay", "technique": "competition with immobilised ligand", "tested at": "0.1 µM", "remaining binding [%]": 79}
{"Compound": "COc1cnc(Nc2cccc(S(N)(=O)=O)c2)nc1N1CCN(c2ccccc2)C(=O)C1", "target": "JAK1 JH2", "effect on": "binding", "technique": "competition with immobilised ligand", "tested at": "1 µM", "remaining binding [%]": 44}
{"Compound": "O=C(NCC1CCOCC1)c1n[nH]cc1NC(=O)c1c(F)cccc1F", "target": "JAK1 JH2", "effect on": "binding", "technique": "competition with immobilised ligand", "tested at": "1 µM", "remaining binding [%]": 90}
{"Compound": "CN1CCN(c2ccc(Nc3nccc(-c4cccc([N+](=O)[O-])c4)n3)cc2C(F)(F)F)CC1", "target": "JAK1", "effect on": "binding", "tested at": "10 µM", "remaining binding [%]": 0.25}
{"Compound": "CO[C@H]1CC[C@H](CNc2ccc(S(=O)(=O)NC(=O)c3ccc(N4CCN(CC5=C(c6ccc(Cl)cc6)CC(C)(C)CC5)CC4)cc3Oc3cnc4[nH]ccc4c3)cc2[N+](=O)[O-])CC1", "target": "JAK1 JH2", "effect on": "cell-free assay", "technique": "competition with immobilised ligand", "tested at": "1 µM", "remaining binding [%]": 100}
{"Compound": "O=C(Nc1c[nH]nc1C(=O)NC1CCNCC1)c1cc(F)cc(F)c1", "target": "JAK1 JH2", "effect on": "binding", "technique": "competition with immobilised ligand", "tested at": "1 µM", "remaining binding [%]": 82}
{"Compound": "COc1cnc(Nc2cccc(S(N)(=O)=O)c2)nc1N1CCN(c2ccccc2)CC1", "target": "JAK1 JH1", "effect on": "binding", "technique": "competition with immobilised ligand", "tested at": "1 µM", "remaining binding [%]": 48}
{"Compound": "O=C(c1ccc(Nc2nccc(-c3cc4ccccc4s3)n2)cc1)N1CCC(N2CCCC2)CC1", "target": "JAK1 JH1", "effect on": "binding", "technique": "competition with immobilised ligand", "tested at": "1 µM", "remaining binding [%]": 82}
